T cruzi growth-1 = blocks T. cruzi growth in NIH3T3 culture; T. cruzi beta-gal in NIH3T3, GalScreen luminescence, 90 h; inhibition, % at 8.34 µM; 77,000 tested, 5.9% active; AID 624255;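 active = mean inhibition above about 93%, with at least 55% of replicates each passing it, limit read from the data, passing the limit was not always enough; inconclusive = only one of those two conditions holds; inactive = neither condition holds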
IDH1 R132H inh = inhibitors of human IDH1 R132H; O75874; IDH1 R132H reductase, diaphorase/resazurin fluorescence, 60 min; inhibition, % at 10 µM; 70,000 tested, 0.18% active; AID 624101; in the data active = inhibition above about 34%; inconclusive = no clear call, values can overlap the other calls; inactive = below about 11%
GASC1 inh = inhibitors of human demethylase GASC-1 KDM4C | inhibition, % at 12.5 µM | 96,000 tested, 0.15% active | GST-KDM4C 2-372, H3K9me3 peptide, LANCE TR-FRET | Q9H3R0;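 active = mean replicate inhibition above about 25%, with at least 55% of replicates also reaching it, limit read from the data, passing the limit was not always enough; inconclusive = only one of those two conditions met; inactive = neither condition met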
Target sequence (Q9H3R0 2-372 limits assumed): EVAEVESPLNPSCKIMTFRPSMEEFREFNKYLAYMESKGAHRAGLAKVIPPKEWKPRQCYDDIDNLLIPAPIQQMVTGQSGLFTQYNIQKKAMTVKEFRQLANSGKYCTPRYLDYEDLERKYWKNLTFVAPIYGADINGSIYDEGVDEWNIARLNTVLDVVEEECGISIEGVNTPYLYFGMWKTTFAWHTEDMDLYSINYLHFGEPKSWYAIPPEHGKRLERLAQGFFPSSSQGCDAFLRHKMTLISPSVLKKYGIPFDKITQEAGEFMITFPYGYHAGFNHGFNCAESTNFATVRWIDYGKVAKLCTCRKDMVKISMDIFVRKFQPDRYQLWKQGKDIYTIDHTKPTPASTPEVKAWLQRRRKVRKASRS
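Assay system: GST-GASC-1 enzyme fragment 2-372 | Amount: 10 nM enzyme | Medium: HEPES buffer, pH 7.5, plus ascorbate | Reagent: H3K9me3 peptide substrate, Fe(II), 2-oxoglutarate | Doses: Single-point compound screen | Incubation: 30 min demethylation and 1 h detection at room temperature | Measured by: LANCE TR-FRET, excitation 340 nm, emissions 618 and 671 nm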
T cruzi growth-2 = inhibitors of T. cruzi proliferation. shares compounds with T cruzi growth-1. T. cruzi beta-gal in NIH3T3, GalScreen luminescence, 90 h. inhibition, % at 8.35 µM. 5,600 tested, 72% active. AID 651739;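 active = mean replicate inhibition above about 95% and at least 55% of replicates individually reaching it, limit read from the data; inconclusive = only one of the two criteria is met; inactive = neither criterion is met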
T cruzi growth-3 = inhibitors of T. cruzi proliferation. inhibition, % at 2.09 µM. shares compounds with T cruzi growth-1. T. cruzi beta-gal in NIH3T3, GalScreen luminescence, 90 h. 5,600 tested, 21% active. AID 651740;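 active = mean inhibition above about 95%, with at least 55% of replicates also reaching it, limit read from the data; inconclusive = meets just one of the two conditions; inactive = meets neither condition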
NIH3T3 tox = NIH/3T3 (mouse) viability loss; shares compounds with T cruzi growth-1; NIH/3T3 viability, CellTiter-Glo ATP luminescence, 90 h; cytotoxicity (signal decrease), % at 8.35 µM; 5,600 tested, 14% active; AID 651742;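 active = mean signal decrease across replicates above about 35% based on untreated-well scatter, with enough replicates individually passing, limit read from the data; inconclusive = no rule stated though some were filed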
NIH3T3 tox 2 = kills mouse NIH/3T3 fibroblasts | shares compounds with T cruzi growth-1 | NIH/3T3 viability, CellTiter-Glo ATP luminescence, 90 h | inhibition, % at 24.9 µM | 5,600 tested, 56% active | AID 651744;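 active = mean loss of cell viability signal at or above a set limit, and enough replicates individually reaching it; inconclusive = meets only the mean limit or only the replicate share; inactive = meets neither condition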
Large screens that a line does not name were inactive (follow-up assays come after a bar, where shown). The entries come from a sample that favours hits as a whole.

CCOC(=O)c1ccccc1NC(=O)COc1ccc(C)cc1C(C)(C)C	none (no result: T cruzi growth-1, GASC1 inh)
C[C@@H]1CN([C@@H](C)CO)S(=O)(=O)c2ccc(C#Cc3ccccn3)cc2O[C@H]1CN(C)Cc1ccccc1	T cruzi growth-1 86 | T cruzi growth-2 inconclusive | T cruzi growth-3 103 | NIH3T3 tox inactive | NIH3T3 tox 2 33
CCc1ccc(NC(=O)COc2ccc(NC(C)=O)cc2)cc1	none (no result: T cruzi growth-1, GASC1 inh)
C[C@H]1CN([C@@H](C)CO)C(=O)c2cc(C#Cc3ccccc3F)cnc2O[C@@H]1CN(C)C(=O)Cc1ccccc1	none (no result: IDH1 R132H inh)
C[C@H](CO)N1C[C@H](C)[C@H](CN(C)S(=O)(=O)c2cccc(F)c2)Oc2cc(C#CCN(C)C)ccc2S1(=O)=O	none (no result: T cruzi growth-1)
CCOC(=O)c1ccccc1NC(=O)C(C)Oc1ccc2c(C)cc(=O)oc2c1 (stereo unspecified)	none (no result: T cruzi growth-1, GASC1 inh)
C/C=C/c1ccc([C@@H]2[C@H]3CN(S(=O)(=O)c4ccc(F)cc4)CCCCN3[C@H]2CO)cc1	none (no result: IDH1 R132H inh)
CN(C)C(=O)c1cccc(-c2ccc([C@@H]3[C@H]4CN(C(=O)C5CCCC5)CCCCN4[C@H]3CO)cc2)c1	none (no result: IDH1 R132H inh, GASC1 inh)
CO[C@@H]1CN(C)C(=O)c2cc(NS(C)(=O)=O)ccc2OC[C@@H](C)N(Cc2ccccc2)C[C@H]1C	none
COC(=O)C[C@H]1CC[C@@H]2[C@@H](COc3ccc(NS(=O)(=O)c4ccc(C)cc4)cc3C(=O)N2C)O1	none (no result: IDH1 R132H inh)
C[C@@H]1CN([C@H](C)CO)S(=O)(=O)c2ccc(-c3ccncc3)cc2O[C@H]1CN(C)Cc1ccccn1	T cruzi growth-1 112 (no result: IDH1 R132H inh) | T cruzi growth-2 inactive | T cruzi growth-3 inconclusive | NIH3T3 tox inconclusive | NIH3T3 tox 2 58
CCCC#Cc1ccc([C@H]2[C@H]3CN(CC4CCOCC4)CCCCN3[C@H]2CO)cc1	none (no result: IDH1 R132H inh)
COCC(=O)Nc1ccc2c(c1)[C@@H]1C[C@@H](CC(=O)NCc3ccc(-c4ccccc4)cc3)O[C@@H](CO)[C@@H]1O2	T cruzi growth-1 inconclusive | T cruzi growth-2 inactive | T cruzi growth-3 inactive | NIH3T3 tox 37 | NIH3T3 tox 2 inactive
C[C@H](CO)N1C[C@H](C)[C@@H](CN(C)Cc2ccc(-c3ccccc3)cc2)Oc2ccc(NC(=O)Nc3cccc4ccccc34)cc2C1=O	T cruzi growth-1 101.6 (no result: IDH1 R132H inh) | T cruzi growth-2 106.2 | T cruzi growth-3 inactive | NIH3T3 tox inactive | NIH3T3 tox 2 inactive
C[C@H]1CCCCO[C@@H](CN(C)Cc2ccccc2)[C@@H](C)CN([C@@H](C)CO)C(=O)c2cc(NC(=O)Nc3ccc4c(c3)OCO4)ccc2O1	none
COc1cccc2cc(C(=O)C3C(=O)C(=O)N(c4nc(C)c(C)s4)C3c3ccco3)oc12 (stereo unspecified)	none (no result: T cruzi growth-1, GASC1 inh)
COc1ccccc1C#Cc1ccc2c(c1)[C@H]1[C@H](CCN1C(=O)c1ccc(F)cc1)[C@@H](CO)N2	none (no result: T cruzi growth-1, IDH1 R132H inh)
COc1ccc(NC(=O)CN(C)S(=O)(=O)c2ccc(F)cc2)cc1OC	none (no result: T cruzi growth-1, GASC1 inh)
CC1OC(OC2C(O)C(C)OC(OCC3OC(OC4C(C)OC(Oc5cc(O)c6c(=O)c(O)c(-c7ccc(O)c(O)c7)oc6c5)C(O)C4O)C(O)C(O)C3OC(=O)/C=C/c3ccc(O)cc3)C2O)C(O)C(O)C1O (stereo unspecified)	none (no result: T cruzi growth-1, GASC1 inh)
CO[C@H](CN(C)S(=O)(=O)c1ccc(F)cc1)[C@H](C)CN(Cc1ccccc1Cl)[C@H](C)CO	none
CN1C(=O)c2ccccc2-n2c(nc3ccccc3c2=O)[C@@]12O[C@H]2c1ccccc1	none (no result: T cruzi growth-1, GASC1 inh)
C[C@@H]1CN([C@@H](C)CO)S(=O)(=O)c2ccc(C3=CCCC3)cc2O[C@@H]1CN(C)C(=O)c1ccc(F)cc1	none (no result: T cruzi growth-1, IDH1 R132H inh)
C[C@@H]1CN([C@@H](C)CO)C(=O)Cc2cc(NC(=O)C3CC3)ccc2O[C@H]1CN(C)Cc1ccc(Cl)c(Cl)c1	T cruzi growth-1 124.1 | T cruzi growth-2 97.7 | T cruzi growth-3 inactive | NIH3T3 tox 39.5 | NIH3T3 tox 2 105.5
CCCC#Cc1ccc([C@@H]2[C@H](C#N)N(C(=O)CN3CCOCC3)[C@H]2CO)cc1	T cruzi growth-1 99.4 (no result: IDH1 R132H inh) | T cruzi growth-2 inactive | T cruzi growth-3 inactive | NIH3T3 tox inactive | NIH3T3 tox 2 inactive
C[C@@H]1CCCCO[C@@H](CN(C)CC2CCCCC2)[C@@H](C)CN([C@@H](C)CO)C(=O)c2cc(NC(=O)Nc3ccc(F)cc3)ccc2O1	T cruzi growth-1 118.9 | T cruzi growth-2 103.1 | T cruzi growth-3 inactive | NIH3T3 tox inactive | NIH3T3 tox 2 104.2
C[C@H](CO)N1C[C@H](C)[C@@H](CN(C)S(=O)(=O)c2ccc(F)cc2)Oc2cc(Br)ccc2S1(=O)=O	none (no result: IDH1 R132H inh)
C[C@H]1CN([C@@H](C)CO)C(=O)Cc2cc(NS(=O)(=O)c3ccc(Cl)cc3)ccc2O[C@H]1CN(C)Cc1ccc(-c2ccccc2)cc1	none
COc1ccc(CN(C)C[C@@H]2Oc3ccc(NC(=O)Nc4ccccc4)cc3C(=O)N([C@H](C)CO)C[C@@H]2C)cc1	none
COCC(=O)N1CCC2(CC1)CN(S(C)(=O)=O)[C@H](CO)c1c2c2ccc(OC)cc2n1C	none (no result: T cruzi growth-1, IDH1 R132H inh)
